Test results as given in ChEMBL document CHEMBL4382268, “Glycyrrhetinic acid derivatives containing aminophosphonate ester species as multidrug resistance reversers that block the NF-κB pathway and cell proliferation” (Bioorg Med Chem Lett, 2018).

Legend:
[1] = system: L02; test: Antiproliferative activity against human HL-7702 cells after 48 hrs by MTT assay; format: functional, cell-based; conditions: L02, 48 h
Outline: (§1)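 MTT read-out of antiproliferative activity across cancer lines HepG-2, NCI-H460, MGC-803, A549 and MG-63 and normal liver line HL-7702. IC50 given as mean ± S.D. of three separate experiments, each run in triplicate.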

[2] = Inhibition of TNF-alpha induced NF-kappaB activation in human A549 cells after 7 hrs by Bright-Glo luciferase reporter gene assay; format: cell-based
Outline: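 A549 cells transiently cotransfected with an NF-κB-Luc reporter and stimulated with TNF-α. Luciferase read-out of inhibition gives IC50, the mean of at least three independent experiments each with triplicates.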

[3] = system: HepG2; test: Antiproliferative activity against human HepG2 cells after 48 hrs by MTT assay; format: functional, cell-based; conditions: HepG2, 48 h; outline: as §1
[4] = system: NCI-H460; test: Antiproliferative activity against human NCI-H460 cells after 48 hrs by MTT assay; format: functional, cell-based; conditions: NCI-H460, 48 h; outline: as §1
[5] = system: MGC-803; test: Antiproliferative activity against human MGC803 cells after 48 hrs by MTT assay; format: functional, cell-based; conditions: MGC-803, 48 h; outline: as §1
[6] = system: A549; test: Antiproliferative activity against human A549 cells after 48 hrs by MTT assay; format: functional, cell-based; conditions: A549, 48 h; outline: as §1
[7] = system: MG-63; test: Antiproliferative activity against human MG63 cells after 48 hrs by MTT assay; format: functional, cell-based; conditions: MG-63, 48 h; outline: as §1
[8] = Homo sapiens, A549, 7 h, read-out: IC50

SMILES | IC50 [2, 8] [µM] | IC50 [3] [µM] | IC50 [4] [µM] | IC50 [5] [µM] | IC50 [6] [µM] | IC50 ([2]; a549) | IC50 [1] [µM] | IC50 [7] [µM]
CCOP(=O)(OCC)C(Nc1ccc(CC(=O)NCCCNC(=O)[C@@]2(C)CC[C@]3(C)CC[C@]4(C)C(=CC(=O)[C@@H]5[C@@]6(C)CC[C@H](OC(C)=O)C(C)(C)[C@@H]6CC[C@]54C)[C@@H]3C2)cc1)c1cccc(F)c1 (some centres undefined) | > 30 | 37.7 | 29.5 | 27.2 | 34 | – | > 50 | > 50
CC[C@@]1(O)C(=O)OCc2c1cc1n(c2=O)Cc2cc3cc(O)ccc3nc2-1 [HYDROXYCAMPTOTHECIN] | – | – | 10.1 | 9.71 | 9.13 | – | 10.2 | 10.7
CCOP(=O)(OCC)C(Nc1ccc(CC(=O)NCCCNC(=O)[C@@]2(C)CC[C@]3(C)CC[C@]4(C)C(=CC(=O)[C@@H]5[C@@]6(C)CC[C@H](OC(C)=O)C(C)(C)[C@@H]6CC[C@]54C)[C@@H]3C2)cc1)c1ccccc1 (some centres undefined) | 22.1 | 31.6 | 23.2 | 21 | 30.3 | – | > 50 | 25.3
CCOP(=O)(OCC)C(Nc1ccc(CC(=O)NCCCCNC(=O)[C@@]2(C)CC[C@]3(C)CC[C@]4(C)C(=CC(=O)[C@@H]5[C@@]6(C)CC[C@H](O)C(C)(C)[C@@H]6CC[C@]54C)[C@@H]3C2)cc1)c1cccc(F)c1 (some centres undefined) | > 30 | > 50 | > 50 | > 50 | > 50 | – | > 50 | > 50
CCOP(=O)(OCC)C(Nc1ccc(CC(=O)NCCCNC(=O)[C@@]2(C)CC[C@]3(C)CC[C@]4(C)C(=CC(=O)[C@@H]5[C@@]6(C)CC[C@H](O)C(C)(C)[C@@H]6CC[C@]54C)[C@@H]3C2)cc1)c1ccccc1 (some centres undefined) | 28.2 | 40.4 | 46.1 | 31.1 | 36 | – | > 50 | 31
CCOP(=O)(OCC)C(Nc1ccc(CC(=O)NCCCCNC(=O)[C@@]2(C)CC[C@]3(C)CC[C@]4(C)C(=CC(=O)[C@@H]5[C@@]6(C)CC[C@H](O)C(C)(C)[C@@H]6CC[C@]54C)[C@@H]3C2)cc1)c1ccccc1 (some centres undefined) | 25.1 | 37.1 | 30.5 | 36.3 | 33.2 | – | > 50 | 27.8
CCOP(=O)(OCC)C(Nc1ccc(CC(=O)NCCCNC(=O)[C@@]2(C)CC[C@]3(C)CC[C@]4(C)C(=CC(=O)[C@@H]5[C@@]6(C)CC[C@H](O)C(C)(C)[C@@H]6CC[C@]54C)[C@@H]3C2)cc1)c1ccc(OC)cc1 (some centres undefined) | 17.1 | 36.8 | 29.4 | 25.7 | 23.1 | – | > 50 | 23.6
CCOP(=O)(OCC)C(Nc1ccc(CC(=O)NCCCNC(=O)[C@@]2(C)CC[C@]3(C)CC[C@]4(C)C(=CC(=O)[C@@H]5[C@@]6(C)CC[C@H](O)C(C)(C)[C@@H]6CC[C@]54C)[C@@H]3C2)cc1)c1cccc(F)c1 (some centres undefined) | – | > 50 | > 50 | > 50 | > 50 | Not Active | > 50 | > 50
CCOP(=O)(OCC)C(Nc1ccc(CC(=O)NCCCNC(=O)[C@@]2(C)CC[C@]3(C)CC[C@]4(C)C(=CC(=O)[C@@H]5[C@@]6(C)CC[C@H](OC(C)=O)C(C)(C)[C@@H]6CC[C@]54C)[C@@H]3C2)cc1)c1cccc(OC)c1 (some centres undefined) | > 30 | 38.2 | 31.7 | 36.7 | 39.3 | – | > 50 | 39.5
CCOP(=O)(OCC)C(Nc1ccc(CC(=O)NCCCNC(=O)[C@@]2(C)CC[C@]3(C)CC[C@]4(C)C(=CC(=O)[C@@H]5[C@@]6(C)CC[C@H](O)C(C)(C)[C@@H]6CC[C@]54C)[C@@H]3C2)cc1)c1ccc(Br)cc1 (some centres undefined) | > 30 | 35.6 | 20.3 | 35.7 | 31.9 | – | > 50 | 25.1
CCOP(=O)(OCC)C(Nc1ccc(CC(=O)NCCCCNC(=O)[C@@]2(C)CC[C@]3(C)CC[C@]4(C)C(=CC(=O)[C@@H]5[C@@]6(C)CC[C@H](O)C(C)(C)[C@@H]6CC[C@]54C)[C@@H]3C2)cc1)c1ccc(OC)cc1 (some centres undefined) | 13.1 | 32.2 | 24 | 22.2 | 25.2 | – | > 50 | 17.2
CCOP(=O)(OCC)C(Nc1ccc(CC(=O)NCCCNC(=O)[C@@]2(C)CC[C@]3(C)CC[C@]4(C)C(=CC(=O)[C@@H]5[C@@]6(C)CC[C@H](O)C(C)(C)[C@@H]6CC[C@]54C)[C@@H]3C2)cc1)c1cccc(OC)c1 (some centres undefined) | – | > 50 | > 50 | 45.2 | > 50 | Not Active | > 50 | 46.6
CCOP(=O)(OCC)C(Nc1ccc(CC(=O)NCCCCNC(=O)[C@@]2(C)CC[C@]3(C)CC[C@]4(C)C(=CC(=O)[C@@H]5[C@@]6(C)CC[C@H](OC(C)=O)C(C)(C)[C@@H]6CC[C@]54C)[C@@H]3C2)cc1)c1cccc(OC)c1 (some centres undefined) | 23.4 | 35.3 | 27.4 | 32.9 | 27.2 | – | > 50 | 36.6
CCOP(=O)(OCC)C(Nc1ccc(CC(=O)NCCCCNC(=O)[C@@]2(C)CC[C@]3(C)CC[C@]4(C)C(=CC(=O)[C@@H]5[C@@]6(C)CC[C@H](O)C(C)(C)[C@@H]6CC[C@]54C)[C@@H]3C2)cc1)c1cccc(OC)c1 (some centres undefined) | 29.4 | 46.4 | 39.2 | > 50 | 48.3 | – | > 50 | 45.6
CCOP(=O)(OCC)C(Nc1ccc(CC(=O)NCCCCNC(=O)[C@@]2(C)CC[C@]3(C)CC[C@]4(C)C(=CC(=O)[C@@H]5[C@@]6(C)CC[C@H](O)C(C)(C)[C@@H]6CC[C@]54C)[C@@H]3C2)cc1)c1ccc(F)cc1 (some centres undefined) | 6.09 | 20.2 | 19.4 | 18.3 | 19.8 | – | > 50 | 12.4
CCOP(=O)(OCC)C(Nc1ccc(CC(=O)NCCCNC(=O)[C@@]2(C)CC[C@]3(C)CC[C@]4(C)C(=CC(=O)[C@@H]5[C@@]6(C)CC[C@H](O)C(C)(C)[C@@H]6CC[C@]54C)[C@@H]3C2)cc1)c1ccc(F)cc1 (some centres undefined) | 8.89 | 29.1 | 17.3 | 20.5 | 17.9 | – | > 50 | 16.5

Second part, led by results:

IC50 [2, 8] [µM] | IC50 [3] [µM] | IC50 [4] [µM] | IC50 [5] [µM] | IC50 [6] [µM] | IC50 ([2]; a549) | SMILES | IC50 [1] [µM] | IC50 [7] [µM]
11.1 | 19.8 | 10.2 | 17.4 | 17.3 | – | CCOP(=O)(OCC)C(Nc1ccc(CC(=O)NCCCCNC(=O)[C@@]2(C)CC[C@]3(C)CC[C@]4(C)C(=CC(=O)[C@@H]5[C@@]6(C)CC[C@H](OC(C)=O)C(C)(C)[C@@H]6CC[C@]54C)[C@@H]3C2)cc1)c1ccc(Br)cc1 (some centres undefined) | > 50 | 19.2
2.01 | 15.3 | 14.1 | 16.3 | 15.2 | – | CCOP(=O)(OCC)C(Nc1ccc(CC(=O)NCCCCNC(=O)[C@@]2(C)CC[C@]3(C)CC[C@]4(C)C(=CC(=O)[C@@H]5[C@@]6(C)CC[C@H](OC(C)=O)C(C)(C)[C@@H]6CC[C@]54C)[C@@H]3C2)cc1)c1ccc(OC)cc1 (some centres undefined) | > 50 | 13.9
13.2 | 26.3 | 13.2 | 15.2 | 23.1 | – | CCOP(=O)(OCC)C(Nc1ccc(CC(=O)NCCCCNC(=O)[C@@]2(C)CC[C@]3(C)CC[C@]4(C)C(=CC(=O)[C@@H]5[C@@]6(C)CC[C@H](OC(C)=O)C(C)(C)[C@@H]6CC[C@]54C)[C@@H]3C2)cc1)c1ccccc1 (some centres undefined) | > 50 | 20.2
27.1 | 48.2 | 47.6 | 41.8 | 39.6 | – | CCOP(=O)(OCC)C(Nc1ccc(CC(=O)NCCCCNC(=O)[C@@]2(C)CC[C@]3(C)CC[C@]4(C)C(=CC(=O)[C@@H]5[C@@]6(C)CC[C@H](OC(C)=O)C(C)(C)[C@@H]6CC[C@]54C)[C@@H]3C2)cc1)c1cccc(Br)c1 (some centres undefined) | > 50 | > 50
> 30 | > 50 | > 50 | > 50 | > 50 | – | CCOP(=O)(OCC)C(Nc1ccc(CC(=O)NCCCNC(=O)[C@@]2(C)CC[C@]3(C)CC[C@]4(C)C(=CC(=O)[C@@H]5[C@@]6(C)CC[C@H](OC(C)=O)C(C)(C)[C@@H]6CC[C@]54C)[C@@H]3C2)cc1)c1cccc(Br)c1 (some centres undefined) | > 50 | > 50
28.4 | 23.6 | 17.1 | 29.9 | 20.5 | – | CCOP(=O)(OCC)C(Nc1ccc(CC(=O)NCCCNC(=O)[C@@]2(C)CC[C@]3(C)CC[C@]4(C)C(=CC(=O)[C@@H]5[C@@]6(C)CC[C@H](OC(C)=O)C(C)(C)[C@@H]6CC[C@]54C)[C@@H]3C2)cc1)c1ccc(Br)cc1 (some centres undefined) | > 50 | 21.3
16.3 | 29.2 | 25.2 | 30.9 | 24.9 | – | CCOP(=O)(OCC)C(Nc1ccc(CC(=O)NCCCCNC(=O)[C@@]2(C)CC[C@]3(C)CC[C@]4(C)C(=CC(=O)[C@@H]5[C@@]6(C)CC[C@H](O)C(C)(C)[C@@H]6CC[C@]54C)[C@@H]3C2)cc1)c1ccc(Br)cc1 (some centres undefined) | > 50 | 24.6
